# Screening results: PubChem, several laboratories
# This is a sample that favours compounds with a hit; in the whole collection about 0.74% have one here.
# Calb biofilm kill: mixture kills Candida albicans biofilm cells | C. albicans biofilm persisters + clotrimazole, fluorescence viability; primary screen in compound mixtures of four per well | inhibition, % at 7.6 µM | 120,000 tested, 0.02% active | AID 1242;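 active means inhibition above 30.3% in the primary screen of four-compound pools, then above 30% when the compound was retested; inconclusive means passed the primary limit but could not be retested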;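 further: compounds exposed to preformed 24 h biofilms for 48 h; 0% = untreated biofilm control and 100% = clotrimazole plus chlorhexidine kill blank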
#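 Assay system: C. albicans biofilms / Medium: RPMI/MOPS medium, pH 7.0 / Schedule: biofilm formation 24 h, compound exposure 48 h, 37 °C / Measured by: Alamar Blue fluorescence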
# RGS16-Gao: regulators of human RGS16-Galphao interaction. binding response (% of control), % at 10 µM. bead-based flow cytometry RGS16-Galphao binding, fluorescence; actives lie on both sides. O15492+P09471. AID 1441. 220,000 tested, 0.38% active;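 further: Galphao activated by GDP with aluminum fluoride before binding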
# Target sequence (O15492 whole entry, looked up): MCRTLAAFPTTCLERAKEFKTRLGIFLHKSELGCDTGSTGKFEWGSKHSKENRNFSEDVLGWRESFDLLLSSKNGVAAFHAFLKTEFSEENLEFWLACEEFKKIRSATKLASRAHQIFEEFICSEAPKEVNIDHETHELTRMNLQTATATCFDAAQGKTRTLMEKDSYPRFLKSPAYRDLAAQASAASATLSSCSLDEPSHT
# Target sequence (P09471 whole entry, looked up): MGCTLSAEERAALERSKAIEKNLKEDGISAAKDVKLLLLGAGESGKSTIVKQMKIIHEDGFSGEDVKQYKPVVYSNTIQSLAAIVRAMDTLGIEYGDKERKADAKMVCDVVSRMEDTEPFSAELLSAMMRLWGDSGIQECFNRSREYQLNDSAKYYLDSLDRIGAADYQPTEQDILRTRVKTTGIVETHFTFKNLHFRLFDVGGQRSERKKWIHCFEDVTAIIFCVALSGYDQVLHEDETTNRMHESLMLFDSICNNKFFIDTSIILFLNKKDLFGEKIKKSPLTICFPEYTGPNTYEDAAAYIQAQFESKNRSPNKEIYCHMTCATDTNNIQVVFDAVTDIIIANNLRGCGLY
# RGS8-Gao: human RGS8-Galphao interaction regulation. multiplexed bead flow cytometry, RGS8-Galphao binding; actives lie on both sides. 220,000 tested, 0.34% active. response (percent of control binding), % at 10 µM. P09471; in the data active means response below about 60% or above about 140%; inactive means in between;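 further: Galphao activated as the GDP aluminium fluoride complex binding bead-coupled RGS8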
# RGS4-Gao reg: human RGS4-Galphao interaction regulation; P09471; Multiplexed bead flow cytometry, RGS4-Galphao binding; actives lie on both sides; binding response (% of control), % at 10 µM; 220,000 tested, 0.33% active; in the data active means binding response below about 49% or above about 150%; inactive means in between;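 further: fluorescent Galphao activated with aluminum fluoride binding bead-coupled RGS4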
# RGS7-Gao: regulators of human RGS7-Galphao interaction | P09471 | Multiplexed bead flow cytometry, RGS7-Galphao binding; actives lie on both sides | binding response (% of control), % at 10 µM | 220,000 tested, 0.35% active | AID 1439; in the data active means binding response below about 49% or above about 150%; inconclusive means no clear call, values can overlap the other calls; inactive means in between;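 further: fluorescent Galphao held in activated GDP-AlF4 state binding bead-coupled RGS7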
# RGS-Gao: regulators of human RGS4-Galphao interaction | shares compounds with RGS16-Gao | multiplexed bead flow cytometry, RGS–Galpha-o binding | RGS4–Galpha-o binding response, % at 10 µM | 1,600 tested, 99% active;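 further: fluorescently labeled Galpha-o bound to GDP with aluminium fluoride binding biotinylated RGS beads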
# Biotin-avidin: counter-screen: compounds disrupting biotin binding to avidin beads; shares compounds with RGS16-Gao; streptavidin beads, fluorescein-biotin binding, flow cytometry; inhibition, % at 10 µM; 1,700 tested, under 10 active;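 active means inhibition above 50%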;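 further: median green fluorescence of gated singlet beads compared with DMSO control wells; 0% = DMSO wells and 100% = complete loss of bead fluorescence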
# RGS8-Gao confirm: RGS8-Galphao interaction regulation, single point confirmation. binding response (% of control), % at 10 µM. bead-based flow cytometry RGS8-Galphao binding, fluorescence; actives lie on both sides. shares compounds with RGS16-Gao. 1,700 tested, 3% active. AID 1836; in the data active means binding response below about 72% or above about 130%; inactive means in between;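 further: Galphao activated as GDP AlF4 complex before binding bead RGS8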
# RGS7-Gao single: confirmation of regulators of human RGS7-Galphao interaction; shares compounds with RGS16-Gao; bead-based flow cytometry RGS7-Galphao binding; actives lie on both sides; response (percent of control binding), % at 10 µM; 1,700 tested, 7.8% active; in the data active means response below about 75% or above about 130%; inactive means in between;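 further: fluorescent Galphao activated with GDP and aluminum fluoride binding bead-coupled RGS7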
# RGS16-Gao single: RGS16-Galphao interaction regulation, single point confirmation. shares compounds with RGS16-Gao. bead-based flow cytometry, RGS16-Galphao binding; actives lie on both sides. response (% of control binding), % at 10 µM. 1,700 tested, 4% active. AID 1838; in the data active means response below about 74% or above about 130%; inactive means in between;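 further: Galphao activated as the GDP aluminium fluoride complex binding bead-coupled RGS16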
# RGS4-Gao confirm: confirmation of regulators of human RGS4-Galphao interaction; shares compounds with RGS16-Gao; RGS4-Galphao binding, multiplexed bead flow cytometry; actives lie on both sides; binding response (% of control), % at 10 µM; 1,700 tested, 4% active; in the data active means binding response below about 74% or above about 130%; inactive means in between
# RGS19-Gao single: RGS19-Galphao interaction regulation, single point confirmation. 1,700 tested, 5% active. shares compounds with RGS16-Gao. response (percent of control binding), % at 10 µM. bead-based flow cytometry RGS19-Galphao binding; actives lie on both sides; in the data active means response below about 50% or above about 160%; inactive means in between;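 further: 100% = no compound control and 0% = blank background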
# * marks the source's active call; other numbers are inactive results; i = inactive; u = inconclusive; x = no result given; [ ] = remark or other dose. Unless noted, how the calls were made is not given here.
SMILES,Calb biofilm kill,RGS16-Gao,RGS8-Gao,RGS4-Gao reg,RGS7-Gao,RGS-Gao,Biotin-avidin,RGS8-Gao confirm,RGS7-Gao single,RGS16-Gao single,RGS4-Gao confirm,RGS19-Gao single
CCN(CC)c1ccc(/C=N\N2CCN(Cc3ccc(C)cc3)CC2)cc1,22,109,103,105,106,x,x,x,x,x,x,x
COc1ccc(-n2c(SCC(N)=O)nnc2-c2cccnc2)cc1,16,x,x,106,103,x,1,102,101,100,101,96
Cc1ccc(N=Cc2nc(-c3ccc(C)cc3)oc2O)cc1,10,103,104,106,108,x,x,x,x,x,x,x
O=C(O)/C=C/c1ccccc1Oc1ccccc1,x,184,138,162*[activator],154*[activator],x,0,98,96,98,96,97
CCOC(=O)C1CCN(c2c(NCc3ccc(C(=O)Nc4ccc(C)cc4)cc3)c(=O)c2=O)CC1,6,101,102,104,u,x,x,x,x,x,x,x
CCN1CCN(C(=S)c2ccc([N+](=O)[O-])cc2)CC1,15,89,94,100,115,x,x,x,x,x,x,x
CC1(C)Cc2c(sc3c2c(=N)n(Cc2ccco2)c(=O)n3Cc2ccc(F)cc2)CO1,x,94,98,98,97,x,x,x,x,x,x,x
COc1ccc(C(=O)C[n+]2ccc3c(c2)nc(-c2cc(OC)c(OC)cc2OC)n3C)cc1,x,18*,61,75,68,75*,1,102,105,102,101,98
COc1ccc(-c2ccc(SCC(=O)N3CCCC3)nn2)cc1OC,x,104,99,97,94,x,x,x,x,x,x,x
O=C(CSc1nnc(CCCO)n1-c1ccccc1)NCCc1ccccc1,x,0.4*,8.7*,22*,16*,x,-1,108,107,109,103,118
Cc1cccc(C(=O)N2CCN(c3ccc(N4CCOCC4)nn3)CC2)c1,27,22*,37*,29*,u,x,-1,111,118,112,115,107
C=CCSc1nnc2c(n1)OC(c1ccccn1)N(C(C)=O)c1ccccc1-2 (stereo not drawn),x,114,99,122,168*[activator],122*,2,103,104,104,103,102
N/C(=N\OC(=O)c1ccc(Cl)cc1)c1ccc(Cl)cc1,11,105,103,103,103,x,x,x,x,x,x,x
O=C(O[C@@H]1OC2COC(=O)c3cc(O)c(O)c(O)c3-c3c(cc(O)c(O)c3O)C(=O)O[C@@H]([C@H]1O)[C@@H]2O)c1cc(O)c(O)c(O)c1,6,23*,44*,34*,22*,x,-2,35*,4.1*,35*,19*,42*
CCc1ccc2nc(SCC(=O)Nc3nnc(C)s3)c(C)cc2c1,14,104,104,99,101,x,x,x,x,x,x,x
Cc1ccc(NC(=O)N[C@H](C(=O)O)C(C)C)c(C)c1,22,93,94,92,u,x,x,x,x,x,x,x
CCOc1cccc2cc(-c3nnc(NCc4ccc5c(c4)OCO5)s3)c(=O)oc12,17,x,x,x,x,x,-1,105,105,120,107,167*[activator]
Cc1cc(C)c(S(=O)(=O)Nc2ccc(O)cc2)c(C)c1,x,293,141*[activator],126,118,126*,0,100,99,101,101,99
CCN(CC)CCN1C(=O)C(O)=C(C(=O)c2cc3cccc(OC)c3o2)C1c1ccc(F)cc1 (stereo not drawn),5,103,99,100,u,x,x,x,x,x,x,x
